Experiments:
Trypanosoma brucei = assay: ST_JUDE: Cytotoxicity using luciferase to measure ATP as an indicator of the viability of Trypanosoma brucei; type: functional, organism-based
[1] = ST_JUDE: Cytotoxicity using luciferase to measure ATP as an indicator of the viability of human epithelial hepatocellular carcinoma cells (HepG2); type: toxicity, cell-based
Plasmodium falciparum [2] = assay: ST_JUDE: Cytotoxicity against Plasmodium falciparum W2; type: functional, organism-based
Plasmodium falciparum [3] = assay: ST_JUDE: Cytotoxicity against Plasmodium falciparum V1/S; type: functional, organism-based
Plasmodium falciparum [4] = assay: ST_JUDE: Cytotoxicity against Plasmodium falciparum Dd2; type: functional, organism-based
Leishmania major = assay: ST_JUDE: Cytotoxicity using Alamar Blue to measure viability of Leishmania major; type: functional, organism-based
Method in brief: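 L. major promastigotes; drug susceptibility read with Alamar Blue.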

Plasmodium falciparum [5] = assay: ST_JUDE: Plasmodium falciparum 3D7 EC50 (uM) as measured by SYBR green dye; type: functional, organism-based
[6] = ST_JUDE: Cytotoxicity using luciferase to measure ATP as an indicator of the viability of human epithelial embryonic kidney cells (HEK293); type: toxicity, cell-based
Plasmodium falciparum [7] = assay: ST_JUDE: Cytotoxicity against Plasmodium falciparum 3D7; type: functional, organism-based
Method in brief: (§1)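 Asexual P. falciparum grown in human erythrocytes, exposed to compounds for 72 h, and growth read as the DNA quantity in treated versus control cultures. Dose-response run at 12 concentrations from 10 μM to 5 nM.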

Toxoplasma gondii = assay: ST_JUDE: Growth inhibition of to Toxoplasma gondii, in human U-2OS cells, as measured by luciferase.; type: functional, organism-based; conditions: RH, U2OS
Method in brief: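 T. gondii parasites engineered to express luciferase; drug sensitivity read by luminescence.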

Plasmodium falciparum [8] = assay: ST_JUDE: Cytotoxicity against Plasmodium falciparum SB-A6; type: functional, organism-based
[9] = ST_JUDE: Cytotoxicity using luciferase to measure ATP as an indicator of the viability of human foreskin fibroblast cells (BJ); type: toxicity, cell-based
Plasmodium falciparum [10] = assay: ST_JUDE: Plasmodium falciparum K1 EC50 (uM) as measured by SYBR green dye; type: functional, organism-based
[11] = ST_JUDE: Cytotoxicity using luciferase to measure ATP as an indicator of the viability of human Burkitt''s lymphoma lymphoblast cells (Raji); type: toxicity, cell-based
Plasmodium falciparum [12] = assay: ST_JUDE: Cytotoxicity against Plasmodium falciparum K1; type: functional, organism-based; method in brief: as §1
Plasmodium falciparum [13] = assay: ST_JUDE: Cytotoxicity against Plasmodium falciparum D10 transfected with yeast DHOD; type: functional, organism-based

SMILES	EC50 (Trypanosoma brucei)	EC50 [1]	EC50 (Plasmodium falciparum [2])	EC50 (Plasmodium falciparum [3])	EC50 (Plasmodium falciparum [4])	EC50 (Leishmania major)	EC50 (Plasmodium falciparum [5])	EC50 [6]	EC50 (Plasmodium falciparum [7])	EC50 (Toxoplasma gondii)	EC50 (Plasmodium falciparum [8])	EC50 [9]	EC50 (Plasmodium falciparum [10])	EC50 [11]	EC50 (Plasmodium falciparum [12])	EC50 (Plasmodium falciparum [13])
CCOC(=O)C1(Cc2cccc(F)c2)CCN(Cc2ccccc2O)CC1	25300 nM	> 52600 nM	1010 nM	1270 nM	679 nM	> 22500 nM	347 nM	> 52600 nM	1200 nM	> 28800 nM	1200 nM	> 52600 nM	284 nM	> 52600 nM	402 nM	1420 nM
CCOc1cc2c(cc1OCC)C(c1cc(C)c(O)c(C)c1)NCC2 (centres undefined)	14800 nM	> 52000 nM	451 nM	868 nM	420 nM	> 22200 nM	1830 nM	> 52000 nM	1300 nM	> 28500 nM	3000 nM	> 52000 nM	587 nM	> 52000 nM	439 nM	2770 nM
COc1ccc(NC(=O)C2c3ccccc3C(=O)N(CC(C)C)C2c2cccs2)cc1Cl (centres undefined)	2630 nM	> 40400 nM	555 nM	244 nM	167 nM	> 17300 nM	119 nM	> 40400 nM	117 nM	> 22100 nM	150 nM	> 40400 nM	139 nM	> 40400 nM	134 nM	133 nM
Cc1ccc(C)c(NC(=O)CC2C(=O)N(c3ccccc3)C(=S)N2Cc2ccco2)c1 (centres undefined)	> 42300 nM	> 44100 nM	292 nM	361 nM	428 nM	> 18900 nM	259 nM	> 44100 nM	2510 nM	> 24100 nM	385 nM	> 44100 nM	395 nM	41000 nM	2720 nM	449 nM
CCCCOc1ccc(N(C(C)=O)C2=C(N3CCCCC3)C(=O)c3ccccc3C2=O)cc1	4910 nM	13700 nM	483 nM	120 nM	382 nM	> 12200 nM	722 nM	> 28500 nM	167 nM	> 15600 nM	104 nM	> 28500 nM	489 nM	6970 nM	147 nM	62 nM
CCOc1ccc(NC(=O)C2c3ccccc3C(=O)N(CC(C)C)C2c2cccs2)cc1 (centres undefined)	6890 nM	> 42800 nM	134 nM	503 nM	362 nM	> 18300 nM	133 nM	> 42800 nM	258 nM	> 23500 nM	353 nM	> 42800 nM	147 nM	> 42800 nM	294 nM	368 nM
CCOc1ccc(Nc2cc(C)c3ccc(O)cc3n2)cc1	21700 nM	30400 nM	233 nM	195 nM	629 nM	> 22100 nM	483 nM	> 51700 nM	714 nM	> 28300 nM	460 nM	> 51700 nM	153 nM	34400 nM	158 nM	504 nM
Cc1ccc(C)c(N2CCN(Cc3cc(Cl)ccc3O)CC2)c1	> 34400 nM	> 35900 nM	1010 nM	328 nM	323 nM	> 15400 nM	724 nM	> 35900 nM	496 nM	> 19700 nM	536 nM	> 35900 nM	261 nM	> 35900 nM	195 nM	549 nM
CCN1CCN(Cc2c(O)ccc3c(=O)c(Oc4ccccc4C(C)C)c(C(F)(F)F)oc23)CC1	> 22400 nM	> 23300 nM	41.8 nM	102 nM	523 nM	> 9980 nM	226 nM	> 23300 nM	223 nM	> 12800 nM	335 nM	> 23300 nM	59.2 nM	> 23300 nM	69.6 nM	247 nM
Cc1cccc(N2CCN(Cc3cc(Br)ccc3O)CC2)c1C	> 26700 nM	> 27900 nM	> 7160 nM	255 nM	521 nM	> 11900 nM	425 nM	> 27900 nM	372 nM	> 15300 nM	699 nM	> 27900 nM	153 nM	> 27900 nM	178 nM	576 nM
CCCO/C(O)=C1\C(C)=NC2=C(C(=O)CC(c3ccc(OC)c(OC)c3)C2)C1c1ccccc1C (centres undefined)	6570 nM	> 41300 nM	21.3 nM	98.2 nM	89.8 nM	> 17700 nM	308 nM	> 41300 nM	134 nM	> 22600 nM	56.5 nM	> 41300 nM	292 nM	> 41300 nM	110 nM	68.5 nM
C=CC[n+]1c(C=C2C=CN(CC)C=C2)sc2ccccc21	1510 nM	> 28200 nM	> 7250 nM	1270 nM	696 nM	20.8 nM	425 nM	> 28200 nM	1000 nM	> 15500 nM	1310 nM	> 28200 nM	305 nM	1240 nM	> 7250 nM	1290 nM
CC(C)CN1C(=O)c2ccccc2C(C(=O)Nc2ccc(F)cc2F)C1c1cccs1 (centres undefined)	8860 nM	> 43300 nM	738 nM	942 nM	808 nM	> 18500 nM	326 nM	> 43300 nM	647 nM	> 23700 nM	970 nM	> 43300 nM	399 nM	> 43300 nM	> 11100 nM	687 nM
CCOC(=O)C1(Cc2ccc(Cl)cc2)CCN(Cc2ccccc2O)CC1	12300 nM	> 56900 nM	548 nM	327 nM	445 nM	> 24400 nM	457 nM	> 56900 nM	2000 nM	> 31200 nM	549 nM	> 56900 nM	106 nM	> 56900 nM	194 nM	559 nM
O=C(Nc1cccc(Cl)c1N1CCOCC1)C(Cl)(Cl)Cl	> 29000 nM	> 30200 nM	> 7760 nM	1080 nM	2470 nM	> 12900 nM	8600 nM	> 30200 nM	1540 nM	> 16600 nM	2790 nM	> 30200 nM	2980 nM	> 30200 nM	1400 nM	3380 nM
CCO/C(O)=C1\C(C)=NC2=C(C(=O)CC(c3ccc(OC)c(OC)c3)C2)C1c1cccc(Cl)c1 (centres undefined)	16700 nM	> 41900 nM	1800 nM	902 nM	1480 nM	> 17900 nM	716 nM	> 41900 nM	831 nM	> 22900 nM	335 nM	> 41900 nM	226 nM	> 41900 nM	487 nM	531 nM
CCCn1c2c(c(=N)c3c1CCC3)CCCC2	> 38700 nM	> 40300 nM	> 10400 nM	7630 nM	1970 nM	532 nM	2960 nM	> 40300 nM	2560 nM	> 22100 nM	3610 nM	> 40300 nM	3020 nM	> 40300 nM	3000 nM	> 10400 nM
COc1ccc(NC(=O)C2c3ccccc3C(=O)N(C3CCCC3)C2c2cccs2)cc1 (centres undefined)	6530 nM	> 40700 nM	> 10500 nM	1020 nM	1110 nM	> 17400 nM	979 nM	> 40700 nM	1230 nM	> 22300 nM	1970 nM	> 40700 nM	1220 nM	> 40700 nM	1170 nM	1410 nM
CCc1nc2nc(C)cc(Nc3ccc(I)cc3)n2n1	> 37800 nM	> 39500 nM	595 nM	1160 nM	456 nM	> 16900 nM	285 nM	> 39500 nM	347 nM	> 21600 nM	> 10100 nM	> 39500 nM	368 nM	> 39500 nM	641 nM	> 10100 nM
